# According to ChEMBL document CHEMBL1629654, “Breakthrough Aspergillus fumigatus and Candida albicans double infection during caspofungin treatment: laboratory characteristics and implication for susceptibility testing” (2009):
# Active and inactive are the calls of the source. No cut-off for these calls is given here.
# What was measured:
# Candida albicans [1] = assay: Antimicrobial activity against Candida albicans isolate R at 25 ug/ml grown on RPMI 1640 medium after 48 hrs by disk diffusion method; type: functional
# Procedure, shortened: (§1)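 Disk diffusion on 90-mm RPMI 1640 with 2% glucose agar or on Mueller-Hinton agar. Plates were swabbed in three directions with a yeast suspension of 1–5 × 10^6 cells/ml. Paper disks (6 mm) held 1, 5 or 25 µg drug. Zone diameters were read at 24 and 48 h; values are means of two experiments.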
# Candida albicans [2] = assay: Antimicrobial activity against Candida albicans obtained from hemodialysis catheter tip 35 days after admission by Etest; type: functional
# Procedure, shortened: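 Etest on RPMI 1640 agar with 2% glucose, performed according to the manufacturer's recommendations.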
# Candida albicans [3] = assay: Antimicrobial activity against Candida albicans isolate C after 48 hrs by EUCAST microdilution method; type: functional
# Procedure, shortened: (§2)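 EUCAST broth microdilution, plates read spectrophotometrically at 490 nm. MIC is the lowest dilution giving 50% growth inhibition. C. krusei […] control included in each run.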
# [4] = test system: Meyerozyma guilliermondii; assay: Antimicrobial activity against Candida guilliermondii after 24 hrs by M27-A3 method; type: functional
# Candida albicans [5] = assay: Antimicrobial activity against Candida albicans isolate R after 48 hrs by EUCAST microdilution method; type: functional; procedure, shortened: as §2
# Candida albicans [6] = assay: Antimicrobial activity against Candida albicans isolate R after 48 hrs by microdilution method; type: functional
# Procedure, shortened: (§3)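 Broth microdilution in microtiter plates, read spectrophotometrically at 490 nm. MIC taken as the lowest drug dilution giving 50% growth inhibition. C. krusei […] run as control in each run. Read at 24 h and 48 h; trailing growth noted at 48 h.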
# Pichia kudriavzevii [7] = assay: Antimicrobial activity against Candida krusei after 48 hrs
# Candida tropicalis [8] = assay: Antimicrobial activity against Candida tropicalis after 48 hrs by Etest; type: functional
# Candida albicans [9] = assay: Antimicrobial activity against Candida albicans obtained from tracheal suction of patient 5 days after admission by EUCAST microdilution method; type: functional; conditions: Trachea, 120 h; procedure, shortened: as §2
# Candida albicans [10] = assay: Antimicrobial activity against Candida albicans isolate R at 0.5 ug/ml after 48 hrs by agar dilution method; type: functional, organism-based
# Procedure, shortened: (§4)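 Sabouraud agar wells contained caspofungin 0, 0.5, 1 or 2 µg/ml, or anidulafungin 0, 0.003, 0.125 or 0.5 µg/ml. Isolates were subcultured 2 days on CHROMagar. Suspensions of 1–5 × 10^6 CFU/ml in sterile water were diluted 1,500-fold, and 5 µl (about 3–15 cells) was spread per well. Growth was scored.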
# Candida tropicalis [11] = assay: Antimicrobial activity against Candida tropicalis after 48 hrs by 80% endpoint M27-A2 method; type: functional
# Candida albicans [12] = assay: Antimicrobial activity against Candida albicans isolate C after 24 hrs by microdilution method; type: functional; procedure, shortened: as §3
# Candida albicans [13] = assay: Antimicrobial activity against Candida albicans isolate S at 25 ug/ml grown on Muller-Hinton agar medium after 48 hrs by disk diffusion method; type: functional; procedure, shortened: as §1
# [14] = test system: Meyerozyma guilliermondii; assay: Antimicrobial activity against Candida guilliermondii after 48 hrs by 50% endpoint M27-A2 method; type: functional
# Candida albicans [15] = assay: Antimicrobial activity against Candida albicans isolate R at 1 ug/ml after 48 hrs by agar dilution method; type: functional, organism-based
# Procedure, shortened: (§5)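 Agar dilution on Sabouraud agar with caspofungin at 0, 0.5, 1 and 2 per ml. Isolates were subcultured 2 days on CHROMagar. Suspensions of 1×10^6 to 5×10^6 CFU/ml in sterile water were diluted 1,500-fold, and approximately 3 to 15 cells were spread per agar surface. Growth or no growth was scored, with repeated testing.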
# Candida albicans [16] = assay: Antimicrobial activity against Candida albicans isolate R at 5 ug/ml grown on RPMI 1640 medium after 48 hrs by disk diffusion method; type: functional; procedure, shortened: as §1
# Candida albicans [17] = assay: Antimicrobial activity against Candida albicans after 48 hrs by 50% endpoint M27-A2 method; type: functional
# Candida albicans [18] = assay: Antimicrobial activity against Candida albicans isolate C at 0.5 ug/ml after 48 hrs by agar dilution method; type: functional, organism-based; procedure, shortened: as §4
# Candida albicans [19] = assay: Antimicrobial activity against Candida albicans isolate R after 24 hrs by microdilution method; type: functional; procedure, shortened: as §3
# Pichia kudriavzevii [20] = assay: Antimicrobial activity against Candida krusei after 48 hrs by Etest; type: functional
# Candida albicans [21] = assay: Antimicrobial activity against Candida albicans isolate S obtained from blood culture of patient 4 days after admission by EUCAST microdilution method; type: functional; conditions: 96 h; procedure, shortened: as §2
# Nakaseomyces glabratus [22] = assay: Antimicrobial activity against Candida glabrata after 48 hrs
# Candida albicans [23] = assay: Antimicrobial activity against Candida albicans isolate S infected in NMRI mouse assessed as decrease in kidney bacterial burden at 6 mg/kg, ip measured on day 4; type: functional, organism-based; set-up: dose 6 mg/kg
# Candida albicans [24] = assay: Antimicrobial activity against Candida albicans isolate R at 1 ug/ml grown on Muller-Hinton agar medium after 48 hrs by disk diffusion method; type: functional; procedure, shortened: as §1
# Candida parapsilosis [25] = assay: Antimicrobial activity against Candida parapsilosis after 48 hrs by Etest; type: functional; conditions: Lodderomyces parapsilosis
# Candida albicans [26] = assay: Antimicrobial activity against Candida albicans isolate R at 25 ug/ml grown on Muller-Hinton agar medium after 24 hrs by disk diffusion method; type: functional; procedure, shortened: as §1
# Candida albicans [27] = assay: Antimicrobial activity against Candida albicans isolate R at 2 ug/ml after 48 hrs by agar dilution method; type: functional, organism-based; procedure, shortened: as §5
# Candida albicans [28] = assay: Antimicrobial activity against Candida albicans isolate R at 5 ug/ml grown on Muller-Hinton agar medium after 24 hrs by disk diffusion method; type: functional; procedure, shortened: as §1
# Candida albicans [29] = assay: Antimicrobial activity against Candida albicans obtained from urine of patient 21 days after admission by EUCAST microdilution method; type: functional; conditions: 504 h; procedure, shortened: as §2
# Clavispora lusitaniae [30] = assay: Antimicrobial activity against Candida lusitaniae after 48 hrs by 80% endpoint M27-A method
# Candida albicans [31] = assay: Antimicrobial activity against Candida albicans after 48 hrs
# Candida albicans [32] = assay: Antimicrobial activity against Candida albicans isolate R at 5 ug/ml grown on Muller-Hinton agar medium after 48 hrs by disk diffusion method; type: functional; procedure, shortened: as §1
# Clavispora lusitaniae [33] = assay: Antimicrobial activity against Candida lusitaniae after 48 hrs by NCCLS microdilution method; type: functional
# Candida albicans [34] = assay: Antimicrobial activity against Candida albicans isolate R at 1 ug/ml grown on Muller-Hinton agar medium after 24 hrs by disk diffusion method; type: functional; procedure, shortened: as §1
# Nakaseomyces glabratus [35] = assay: Antimicrobial activity against Candida glabrata after 48 hrs by broth microdilution method; type: functional
# Debaryomyces hansenii = assay: Antimicrobial activity against Candida famata after 48 hrs by M27-A method
# Candida albicans [36] = assay: Antimicrobial activity against Candida albicans isolate C at 2 ug/ml after 48 hrs by agar dilution method; type: functional, organism-based; procedure, shortened: as §5
# Candida albicans [37] = assay: Antimicrobial activity against Candida albicans isolate C at 1 ug/ml after 48 hrs by agar dilution method; type: functional, organism-based; procedure, shortened: as §5
# Candida tropicalis [38] = assay: Antimicrobial activity against Candida tropicalis after 48 hrs by broth microdilution method; type: functional
# Candida albicans [39] = assay: Antimicrobial activity against Candida albicans after 48 hrs by 80% endpoint M27-A2 method; type: functional
# Candida albicans [40] = assay: Antimicrobial activity against Candida albicans isolate R at 25 ug/ml grown on Muller-Hinton agar medium after 48 hrs by disk diffusion method; type: functional; procedure, shortened: as §1
# Candida parapsilosis [41] = assay: Antimicrobial activity against Candida parapsilosis after 24 hrs by M27-A3 method; type: functional; conditions: Lodderomyces parapsilosis
# Candida albicans [42] = assay: Antimicrobial activity against Candida albicans obtained from wound of patient 20 days after admission by EUCAST microdilution method; type: functional; conditions: 480 h; procedure, shortened: as §2
smiles,measurement,setting,value
CC[C@H](C)C[C@H](C)CCCCCCCCC(=O)N[C@H]1C[C@@H](O)[C@@H](NCCN)NC(=O)[C@@H]2[C@@H](O)CCN2C(=O)[C@H]([C@H](O)CCN)NC(=O)[C@H]([C@H](O)[C@@H](O)c2ccc(O)cc2)NC(=O)[C@@H]2C[C@@H](O)CN2C(=O)[C@H]([C@@H](C)O)NC1=O [CASPOFUNGIN],inhibition zone (IZ),Candida albicans [1],11.9 mm
same,MIC,Candida albicans [2],32 µg/mL
same,MIC,Candida albicans [3],≤ 0.06 µg/mL
same,MIC90,[4],1 µg/mL
same,MIC,Candida albicans [5],1 µg/mL
same,MIC,Candida albicans [6],1 µg/mL
same,MIC90,Pichia kudriavzevii [7],1 µg/mL
same,MIC90,Candida tropicalis [8],0.5 µg/mL
same,MIC,Candida albicans [9],0.25 µg/mL
same,growth inhibition (GI),Candida albicans [10],inactive
same,MIC90,Candida tropicalis [11],0.5 µg/mL
same,MIC,Candida albicans [12],≤ 0.06 µg/mL
same,inhibition zone (IZ),Candida albicans [13],24.9 mm
same,MIC90,[14],1 µg/mL
same,growth inhibition (GI),Candida albicans [15],inactive
same,inhibition zone (IZ),Candida albicans [16],6.2 mm
same,MIC90,Candida albicans [17],0.5 µg/mL
same,growth inhibition (GI),Candida albicans [18],Active
same,MIC,Candida albicans [19],1 µg/mL
same,MIC90,Pichia kudriavzevii [20],1 µg/mL
same,MIC,Candida albicans [21],0.25 µg/mL
same,MIC90,Nakaseomyces glabratus [22],0.25 µg/mL
same,Activity,Candida albicans [23],Active
same,inhibition zone (IZ),Candida albicans [24],6.1 mm
same,MIC90,Candida parapsilosis [25],2 µg/mL
same,inhibition zone (IZ),Candida albicans [26],13.4 mm
same,growth inhibition (GI),Candida albicans [27],inactive
same,inhibition zone (IZ),Candida albicans [28],8.8 mm
same,MIC,Candida albicans [29],1 µg/mL
same,MIC90,Clavispora lusitaniae [30],1 µg/mL
same,MIC90,Candida albicans [31],0.25 µg/mL
same,inhibition zone (IZ),Candida albicans [32],8.8 mm
same,MIC90,Clavispora lusitaniae [33],2 µg/mL
same,inhibition zone (IZ),Candida albicans [34],6.1 mm
same,MIC90,Nakaseomyces glabratus [35],0.5 µg/mL
same,MIC90,Debaryomyces hansenii,> 8 µg/mL
same,growth inhibition (GI),Candida albicans [36],Active
same,growth inhibition (GI),Candida albicans [37],Active
same,MIC90,Candida tropicalis [38],0.25 µg/mL
same,MIC90,Candida albicans [39],0.5 µg/mL
same,inhibition zone (IZ),Candida albicans [40],12.7 mm
same,MIC90,Candida parapsilosis [41],1 µg/mL
same,MIC,Candida albicans [42],0.5 µg/mL
